# Experimental data taken from ChEMBL document CHEMBL4765448, “Multiple biological active 4-aminopyrazoles containing trifluoromethyl and their 4-nitroso-precursors: Synthesis and evaluation” (Eur J Med Chem, 2020).
# Active and inactive are the calls of the source. The calls are words filed in the database; no cut-off is given here.
# System: Neisseria gonorrhoeae
# Assay: Antibacterial activity against Neisseria gonorrhoeae
# Assay type: functional
# Conditions: not given
row,SMILES,MIC
1,Cc1ccc(-c2c(N)c(C(F)(F)F)nn2-c2ccc(S(N)(=O)=O)cc2)cc1.Cl,250 µg/mL
2,O/N=C1\C(c2ccccc2)=NN(c2ccccc2)C1(O)C(F)(F)F (stereo not given),31.2 µg/mL
3,CS(=O)(=O)c1ccc(-n2nc(C(F)(F)F)c(N)c2-c2ccccc2)cc1.Cl,250 µg/mL

# System: Escherichia coli
# Assay: Antibacterial activity against Escherichia coli
# Assay type: functional
# Conditions: not given
row,SMILES,MIC
1,Cc1ccc(-c2c(N)c(C(F)(F)F)nn2-c2ccc(S(N)(=O)=O)cc2)cc1.Cl,> 250 µg/mL
2,O/N=C1\C(c2ccccc2)=NN(c2ccccc2)C1(O)C(F)(F)F (stereo not given),> 250 µg/mL
3,CS(=O)(=O)c1ccc(-n2nc(C(F)(F)F)c(N)c2-c2ccccc2)cc1.Cl,> 250 µg/mL

# System: Klebsiella pneumoniae
# Assay: Antibacterial activity against Klebsiella pneumoniae
# Assay type: functional
# Conditions: not given
row,SMILES,MIC
1,Cc1ccc(-c2c(N)c(C(F)(F)F)nn2-c2ccc(S(N)(=O)=O)cc2)cc1.Cl,> 250 µg/mL
2,O/N=C1\C(c2ccccc2)=NN(c2ccccc2)C1(O)C(F)(F)F (stereo not given),> 250 µg/mL
3,CS(=O)(=O)c1ccc(-n2nc(C(F)(F)F)c(N)c2-c2ccccc2)cc1.Cl,> 250 µg/mL

# System: Citrobacter braakii
# Assay: Antibacterial activity against Citrobacter braakii
# Assay type: functional
# Conditions: not given
row,SMILES,MIC
1,Cc1ccc(-c2c(N)c(C(F)(F)F)nn2-c2ccc(S(N)(=O)=O)cc2)cc1.Cl,> 250 µg/mL
2,O/N=C1\C(c2ccccc2)=NN(c2ccccc2)C1(O)C(F)(F)F (stereo not given),> 250 µg/mL
3,CS(=O)(=O)c1ccc(-n2nc(C(F)(F)F)c(N)c2-c2ccccc2)cc1.Cl,> 250 µg/mL

# System: Proteus vulgaris
# Assay: Antibacterial activity against Proteus vulgaris
# Assay type: functional
# Conditions: not given
row,SMILES,MIC
1,Cc1ccc(-c2c(N)c(C(F)(F)F)nn2-c2ccc(S(N)(=O)=O)cc2)cc1.Cl,> 250 µg/mL
2,O/N=C1\C(c2ccccc2)=NN(c2ccccc2)C1(O)C(F)(F)F (stereo not given),> 250 µg/mL
3,CS(=O)(=O)c1ccc(-n2nc(C(F)(F)F)c(N)c2-c2ccccc2)cc1.Cl,> 250 µg/mL

# System: Serratia marcescens
# Assay: Antibacterial activity against Serratia marcescens
# Assay type: functional
# Conditions: not given
row,SMILES,MIC
1,Cc1ccc(-c2c(N)c(C(F)(F)F)nn2-c2ccc(S(N)(=O)=O)cc2)cc1.Cl,> 250 µg/mL
2,O/N=C1\C(c2ccccc2)=NN(c2ccccc2)C1(O)C(F)(F)F (stereo not given),> 250 µg/mL
3,CS(=O)(=O)c1ccc(-n2nc(C(F)(F)F)c(N)c2-c2ccccc2)cc1.Cl,> 250 µg/mL

# System: Shigella flexneri
# Assay: Antibacterial activity against Shigella flexneri
# Assay type: functional
# Conditions: not given
row,SMILES,MIC
1,Cc1ccc(-c2c(N)c(C(F)(F)F)nn2-c2ccc(S(N)(=O)=O)cc2)cc1.Cl,> 250 µg/mL
2,O/N=C1\C(c2ccccc2)=NN(c2ccccc2)C1(O)C(F)(F)F (stereo not given),> 250 µg/mL
3,CS(=O)(=O)c1ccc(-n2nc(C(F)(F)F)c(N)c2-c2ccccc2)cc1.Cl,> 250 µg/mL

# System: Pseudomonas aeruginosa
# Assay: Antibacterial activity against Pseudomonas aeruginosa
# Assay type: functional
# Conditions: not given
row,SMILES,MIC
1,Cc1ccc(-c2c(N)c(C(F)(F)F)nn2-c2ccc(S(N)(=O)=O)cc2)cc1.Cl,> 250 µg/mL
2,O/N=C1\C(c2ccccc2)=NN(c2ccccc2)C1(O)C(F)(F)F (stereo not given),> 250 µg/mL
3,CS(=O)(=O)c1ccc(-n2nc(C(F)(F)F)c(N)c2-c2ccccc2)cc1.Cl,> 250 µg/mL

# System: Streptococcus pyogenes
# Assay: Antibacterial activity against Streptococcus pyogenes
# Assay type: functional
# Conditions: not given
row,SMILES,MIC
1,Cc1ccc(-c2c(N)c(C(F)(F)F)nn2-c2ccc(S(N)(=O)=O)cc2)cc1.Cl,> 250 µg/mL
2,O/N=C1\C(c2ccccc2)=NN(c2ccccc2)C1(O)C(F)(F)F (stereo not given),> 250 µg/mL
3,CS(=O)(=O)c1ccc(-n2nc(C(F)(F)F)c(N)c2-c2ccccc2)cc1.Cl,> 250 µg/mL

# System: Staphylococcus aureus
# Assay: Antibacterial activity against Staphylococcus aureus
# Assay type: functional
# Conditions: not given
row,SMILES,MIC
1,Cc1ccc(-c2c(N)c(C(F)(F)F)nn2-c2ccc(S(N)(=O)=O)cc2)cc1.Cl,> 250 µg/mL
2,O/N=C1\C(c2ccccc2)=NN(c2ccccc2)C1(O)C(F)(F)F (stereo not given),31.2 µg/mL
3,CS(=O)(=O)c1ccc(-n2nc(C(F)(F)F)c(N)c2-c2ccccc2)cc1.Cl,> 250 µg/mL

# System: Staphylococcus aureus
# Assay: Antibacterial activity against methicillin resistant Staphylococcus aureus
# Assay type: functional
# Conditions: not given
row,SMILES,MIC
1,O/N=C1\C(c2ccccc2)=NN(c2ccccc2)C1(O)C(F)(F)F (stereo not given),31.2 µg/mL

# System: Trichophyton rubrum
# Assay: Antifungal activity against Trichophyton rubrum
# Assay type: functional
# Conditions: not given
row,SMILES,MIC
1,Cc1ccc(-c2c(N)c(C(F)(F)F)nn2-c2ccc(S(N)(=O)=O)cc2)cc1.Cl,200 µg/mL
2,O/N=C1\C(c2ccccc2)=NN(c2ccccc2)C1(O)C(F)(F)F (stereo not given),25 µg/mL

# System: Nannizzia gypsea
# Assay: Antifungal activity against Trichophyton gypseum
# Assay type: functional
# Conditions: not given
row,SMILES,MIC
1,Cc1ccc(-c2c(N)c(C(F)(F)F)nn2-c2ccc(S(N)(=O)=O)cc2)cc1.Cl,> 200 µg/mL
2,O/N=C1\C(c2ccccc2)=NN(c2ccccc2)C1(O)C(F)(F)F (stereo not given),100 µg/mL

# System: Trichophyton tonsurans
# Assay: Antifungal activity against Trichophyton tonsurans
# Assay type: functional
# Conditions: not given
row,SMILES,MIC
1,Cc1ccc(-c2c(N)c(C(F)(F)F)nn2-c2ccc(S(N)(=O)=O)cc2)cc1.Cl,> 200 µg/mL
2,O/N=C1\C(c2ccccc2)=NN(c2ccccc2)C1(O)C(F)(F)F (stereo not given),50 µg/mL

# System: Trichophyton violaceum
# Assay: Antifungal activity against Trichophyton violaceum
# Assay type: functional
# Conditions: not given
row,SMILES,MIC
1,Cc1ccc(-c2c(N)c(C(F)(F)F)nn2-c2ccc(S(N)(=O)=O)cc2)cc1.Cl,> 200 µg/mL
2,O/N=C1\C(c2ccccc2)=NN(c2ccccc2)C1(O)C(F)(F)F (stereo not given),100 µg/mL

# System: Trichophyton interdigitale
# Assay: Antifungal activity against Trichophyton mentagrophytes var. interdigitale
# Assay type: functional
# Conditions: not given
row,SMILES,MIC
1,Cc1ccc(-c2c(N)c(C(F)(F)F)nn2-c2ccc(S(N)(=O)=O)cc2)cc1.Cl,200 µg/mL
2,O/N=C1\C(c2ccccc2)=NN(c2ccccc2)C1(O)C(F)(F)F (stereo not given),100 µg/mL

# System: Epidermophyton floccosum
# Assay: Antifungal activity against Epidermophyton floccosum
# Assay type: functional
# Conditions: not given
row,SMILES,MIC
1,Cc1ccc(-c2c(N)c(C(F)(F)F)nn2-c2ccc(S(N)(=O)=O)cc2)cc1.Cl,200 µg/mL
2,O/N=C1\C(c2ccccc2)=NN(c2ccccc2)C1(O)C(F)(F)F (stereo not given),100 µg/mL

# System: Microsporum canis
# Assay: Antifungal activity against Microsporum canis
# Assay type: functional
# Conditions: not given
row,SMILES,MIC
1,Cc1ccc(-c2c(N)c(C(F)(F)F)nn2-c2ccc(S(N)(=O)=O)cc2)cc1.Cl,200 µg/mL
2,O/N=C1\C(c2ccccc2)=NN(c2ccccc2)C1(O)C(F)(F)F (stereo not given),100 µg/mL

# System: Candida albicans
# Assay: Antifungal activity against Candida albicans
# Assay type: functional
# Conditions: not given
row,SMILES,MIC
1,Cc1ccc(-c2c(N)c(C(F)(F)F)nn2-c2ccc(S(N)(=O)=O)cc2)cc1.Cl,> 200 µg/mL
2,O/N=C1\C(c2ccccc2)=NN(c2ccccc2)C1(O)C(F)(F)F (stereo not given),50 µg/mL

# System: not listed separately
# Assay: Antioxidant activity assessed as trolox equivalent of ABTS radical scavenging activity measured after 1 hr by UV-vis spectrophotometric method
# Assay type: functional
# Conditions: not given
# Procedure, shortened: (§1)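 ABTS cation-radical decolorization was read spectrophotometrically as the fall in absorbance after 1 h. Trolox was the reference. TEAC was taken as the ratio of concentration-response slopes, test/Trolox, and IC50 was also derived. Data are mean ± SEM, n = 3.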
row,SMILES,Activity
1,O/N=C1\C(c2ccccc2)=NN(c2ccccc2)C1(O)C(F)(F)F (stereo not given),0.44 equiv
2,CS(=O)(=O)c1ccc(-n2nc(C(F)(F)F)c(N)c2-c2ccccc2)cc1.Cl,inactive

# System: not listed separately
# Assay: Antioxidant activity assessed as ABTS radical scavenging activity measured after 1 hr by UV-vis spectrophotometric method
# Assay type: functional
# Conditions: not given
# Procedure, shortened: as §1
row,SMILES,IC50
1,O/N=C1\C(c2ccccc2)=NN(c2ccccc2)C1(O)C(F)(F)F (stereo not given),48.6 µM

# System: not listed separately
# Assay: Antioxidant activity assessed as AAPH scavenging activity by measuring residual fluorescence at 10 uM measured at 1 min interval for 30 mins by ORAC fluorescein assay relative to control
# Assay type: functional
# Conditions: not given
# Procedure, shortened: (§2)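 ORAC-FL assay with fluorescein as the probe and AAPH as the peroxyl radical generator. The loss of fluorescence over time was followed, and the result is given as % fluorescence restored at 10 and 50 µM. Each value is the mean of two independent experiments.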
row,SMILES,Activity
1,Cc1ccc(-c2c(N)c(C(F)(F)F)nn2-c2ccc(S(N)(=O)=O)cc2)cc1.Cl,14.6%

# System: not listed separately
# Assay: Antioxidant activity assessed as AAPH scavenging activity by measuring residual fluorescence at 50 uM measured at 1 min interval for 30 mins by ORAC fluorescein assay relative to control
# Assay type: functional
# Conditions: not given
# Procedure, shortened: as §2
row,SMILES,Activity
1,Cc1ccc(-c2c(N)c(C(F)(F)F)nn2-c2ccc(S(N)(=O)=O)cc2)cc1.Cl,47.1%

# System: Erythrocyte
# Assay: Antioxidant activity in human erythrocytes assessed as protection against AAPH-induced hemolysis at 50 uM preincubated for 20 mins followed by AAPH addition and measured after 2 hrs by spectrophotometric method relative to control
# Assay type: functional
# Conditions: time 140 min, 2.333 h
# Procedure, shortened: (§3)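 Erythrocyte hemolysis assay with AAPH as the free-radical initiator, testing 50 and 400 µM. Results are expressed as relative protection of membranes against oxidative damage, each the mean of two independent experiments.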
row,SMILES,fold change (FC)
1,Cc1ccc(-c2c(N)c(C(F)(F)F)nn2-c2ccc(S(N)(=O)=O)cc2)cc1.Cl,1.18

# System: Erythrocyte
# Assay: Antioxidant activity in human erythrocytes assessed as protection against AAPH-induced hemolysis at 400 uM preincubated for 20 mins followed by AAPH addition and measured after 2 hrs by spectrophotometric method relative to control
# Assay type: functional
# Conditions: time 140 min, 2.333 h
# Procedure, shortened: as §3
row,SMILES,fold change (FC)
1,Cc1ccc(-c2c(N)c(C(F)(F)F)nn2-c2ccc(S(N)(=O)=O)cc2)cc1.Cl,1.17

# System: HeLa
# Assay: Cytotoxicity against human HeLa cells
# Assay type: functional, cell-based
# Conditions: hela
row,SMILES,IC50
1,CS(=O)(=O)c1ccc(-n2nc(C(F)(F)F)c(N)c2-c2ccccc2)cc1.Cl,Not Active

# System: NHDF
# Assay: Cytotoxicity against HDF cells
# Assay type: cell-based, Homo sapiens
# Conditions: nhdf
row,SMILES,IC50
1,CS(=O)(=O)c1ccc(-n2nc(C(F)(F)F)c(N)c2-c2ccccc2)cc1.Cl,Not Active

# System: Rattus norvegicus
# Assay: Analgesic activity in rat assessed as prolongation of latency period at 15 mg/kg, ip measured after 1 hr by hot-plate test relative to control
# Assay type: functional
# Conditions: not given
# Procedure, shortened: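 Hot-plate test in rats. Compounds were given by intraperitoneal injection. Latency was read at 1 h and, for some compounds, also at 2 h after dosing. Results are expressed as % prolongation of the latent period versus vehicle-treated control. Significance was given as p-values.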
row,SMILES,Activity
1,Cc1ccc(-c2c(N)c(C(F)(F)F)nn2-c2ccc(S(N)(=O)=O)cc2)cc1.Cl,inactive

# System: Rattus norvegicus
# Assay: Antiinflammatory activity in rat model of carrageenan-induced paw edema assessed as inhibition of hind paw swelling at 15 mg/kg, ip measured after 5 hrs
# Assay type: functional, organism-based
# Conditions: not given
row,SMILES,Activity
1,Cc1ccc(-c2c(N)c(C(F)(F)F)nn2-c2ccc(S(N)(=O)=O)cc2)cc1.Cl,Active
2,O/N=C1\C(c2ccccc2)=NN(c2ccccc2)C1(O)C(F)(F)F (stereo not given),Active
3,CS(=O)(=O)c1ccc(-n2nc(C(F)(F)F)c(N)c2-c2ccccc2)cc1.Cl,Active
